According to ChEMBL document CHEMBL4673272, “Discovery of cyclic sulfonamide derivatives as potent inhibitors of SARS-CoV-2” (Bioorg Med Chem Lett, 2021):

Legend:
SARS-CoV-2 = experiment: Antiviral activity against SARS-CoV-2 betaCoV/KOR/KCDC03/2020 infected in African green monkey Vero cells assessed as inhibition of virus-induced cytopathic effect measured after 24 hrs by immunofluorescence assay; assay type: functional, organism-based; conditions: Severe acute respiratory syndrome coronavirus 2, betaCoV/KOR/KCDC03/2020, Vero
[1] = Cytotoxicity against African green monkey Vero cells infected with SARS-CoV-2 betaCoV/KOR/KCDC03/2020 assessed as reduction in cell viability measured after 72 hrs by CellTiter-Glo Luminescent Cell Viability Assay; assay type: cell-based; conditions: chlorocebus sabaeus
[2] = Selectivity index, ratio of CC50 for African green monkey Vero cells infected with SARS-CoV-2 betaCoV/KOR/KCDC03/2020 to IC50 for SARS-CoV-2 betaCoV/KOR/KCDC03/2020
[3] = Clearance in rat at 5 mg/kg, iv or 10 mg/kg, po; assay type: ADME, organism-based; conditions: in vivo
Procedure, shortened: (§1)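 Rats, n = 3, were dosed at 5 mg/kg IV and 10 mg/kg PO. Cmax, T1/2, clearance and oral bioavailability (F) were derived from these two dosing routes.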

hERG (KCNH2) = hERG (KCNH2) (Homo sapiens, UniProt Q12809); experiment: Inhibition of human ERG at 10 uM relative to control
Vero = experiment: Cytotoxicity against African green monkey Vero cells; assay type: cell-based; conditions: chlorocebus sabaeus
Procedure, shortened: (§2)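 Cell-line panel used for cytotoxicity: Vero, African green monkey kidney; HFL-1, human embryonic lung; L929 (NCTC clone 929), mouse fibroblast; NIH 3T3, mouse embryonic fibroblast; CHO-K1, Chinese hamster ovary. Values given in μM.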

L929 = experiment: Cytotoxicity against mouse L929 cells; assay type: cell-based; procedure, shortened: as §2
HFL1 = experiment: Cytotoxicity against human HFL-1 cells; assay type: cell-based; procedure, shortened: as §2
[4] = Half life in rat at 5 mg/kg, iv or 10 mg/kg, po; assay type: ADME, organism-based; conditions: in vivo; procedure, shortened: as §1
[5] = Metabolic stability in monkey microsomes assessed as parent compound remaining incubated for 30 mins; assay type: ADME, Macaca mulatta, Microsome; conditions: rhesus monkey, read-out: Stabilty
CHO-K1 = experiment: Cytotoxicity against CHO-K1 cells; assay type: cell-based, Cricetulus griseus; conditions: chinese hamster; procedure, shortened: as §2
[6] = Oral bioavailability in rat at 10 mg/kg; assay type: ADME, organism-based; conditions: in vivo; procedure, shortened: as §1
[7] = Cmax in rat at 5 mg/kg, iv or 10 mg/kg, po; assay type: ADME, organism-based; parameters: dose 10 mg/kg; conditions: in vivo; procedure, shortened: as §1
NIH3T3 = experiment: Cytotoxicity against mouse NIH/3T3 cells; assay type: cell-based; procedure, shortened: as §2
[8] = Metabolic stability in human microsomes assessed as parent compound remaining incubated for 30 mins; assay type: ADME, Microsome; conditions: read-out: Stabilty

hERG (KCNH2), sequence (Q12809 whole entry): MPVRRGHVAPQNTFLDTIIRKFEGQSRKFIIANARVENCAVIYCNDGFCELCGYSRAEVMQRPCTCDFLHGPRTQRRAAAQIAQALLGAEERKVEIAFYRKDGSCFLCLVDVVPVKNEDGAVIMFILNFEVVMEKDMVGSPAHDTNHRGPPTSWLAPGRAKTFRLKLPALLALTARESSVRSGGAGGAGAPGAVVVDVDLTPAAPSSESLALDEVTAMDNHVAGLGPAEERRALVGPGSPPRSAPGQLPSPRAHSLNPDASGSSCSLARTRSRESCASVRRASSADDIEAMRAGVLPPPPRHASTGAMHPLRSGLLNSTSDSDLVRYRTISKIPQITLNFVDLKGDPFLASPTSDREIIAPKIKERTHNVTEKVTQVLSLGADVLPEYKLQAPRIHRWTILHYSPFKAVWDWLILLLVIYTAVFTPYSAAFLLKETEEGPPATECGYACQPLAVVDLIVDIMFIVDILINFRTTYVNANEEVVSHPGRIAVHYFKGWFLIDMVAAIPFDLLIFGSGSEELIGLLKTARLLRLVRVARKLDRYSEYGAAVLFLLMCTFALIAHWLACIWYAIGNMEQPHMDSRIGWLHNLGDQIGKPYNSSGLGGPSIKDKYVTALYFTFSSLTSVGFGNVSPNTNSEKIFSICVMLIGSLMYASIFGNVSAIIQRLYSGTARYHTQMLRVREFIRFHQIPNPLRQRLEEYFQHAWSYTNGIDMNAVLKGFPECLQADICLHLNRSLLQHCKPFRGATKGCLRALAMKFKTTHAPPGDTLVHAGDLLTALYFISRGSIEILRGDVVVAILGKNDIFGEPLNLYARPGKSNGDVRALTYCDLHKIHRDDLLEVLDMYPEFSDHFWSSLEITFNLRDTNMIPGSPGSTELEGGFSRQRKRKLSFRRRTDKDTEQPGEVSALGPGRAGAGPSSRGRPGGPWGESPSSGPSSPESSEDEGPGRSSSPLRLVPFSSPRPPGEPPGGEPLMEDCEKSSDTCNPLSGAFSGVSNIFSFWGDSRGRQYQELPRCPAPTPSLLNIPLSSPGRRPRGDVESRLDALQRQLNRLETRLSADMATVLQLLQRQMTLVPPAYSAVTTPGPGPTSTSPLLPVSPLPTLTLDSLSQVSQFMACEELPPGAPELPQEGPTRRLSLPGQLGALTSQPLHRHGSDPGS

Compound	IC50 (SARS-CoV-2) [µM]	CC50 at 72 h [1] [µM]	Ratio CC50/IC50 [2]	further results
O=C(CN1C(C(=O)c2ccc(F)cc2)=C(O)c2ccccc2S1(=O)=O)Nc1cccc(F)c1	15.3	> 25		
O=C(CN1C(C(=O)c2ccc(F)c(Cl)c2)=C(O)c2ccc(F)cc2S1(=O)=O)Nc1cccc(OC(F)(F)F)c1	3.1	> 25	8.9	
COc1ccc(C(=O)C2=C(O)c3ccccc3S(=O)(=O)N2CC(=O)Nc2ccc(C(F)(F)F)cc2)cc1	8.6	> 25	2.5	
O=C(CN1C(C(=O)c2cccc(Cl)c2)=C(O)c2ccccc2S1(=O)=O)Nc1ccc(C(F)(F)F)cc1	4.1	> 25	5.8	
O=C(/C=C/N1C(C(=O)c2ccc(F)c(Cl)c2)=C(O)c2ccccc2S1(=O)=O)Nc1cccc(OC(F)(F)F)c1	6.6	> 25	3.6	
CNc1ccc2c(c1)S(=O)(=O)N(CC(=O)Nc1ccc(C(F)(F)F)cc1)C(C(=O)c1ccc(F)c(Cl)c1)=C2O	13.8	> 25	1.3	
N#Cc1ccc(C(=O)C2=C(O)c3ccccc3S(=O)(=O)N2CC(=O)Nc2ccc(C(F)(F)F)cc2)cc1	9.3	> 25	1.4	
COc1ccc(C(=O)C2=C(O)c3ccccc3S(=O)(=O)N2CC(=O)Nc2cccc(OC(F)(F)F)c2)cc1	11.6	> 25	2	
N#Cc1cccc(C(=O)C2=C(O)c3ccccc3S(=O)(=O)N2CC(=O)Nc2cccc(OC(F)(F)F)c2)c1	14.3	> 25	1.6	
O=C(CN1C(C(=O)c2ccc(F)cc2)=C(O)c2ccccc2S1(=O)=O)Nc1ccc(C(F)(F)F)cc1	5.3	> 25	4.7	
O=C(CN1C(C(=O)c2ccc(F)cc2)=C(O)c2ccccc2S1(=O)=O)Nc1ccccc1	> 25	> 25	1	
O=C(CN1C(C(=O)c2ccc(F)c(Cl)c2)=C(O)c2ccc(F)cc2S1(=O)=O)Nc1cccc(Cl)c1	2.2	> 25	12.1	
O=C(CN1C(C(=O)c2ccccc2)=C(O)c2ccccc2S1(=O)=O)Nc1cccc(OC(F)(F)F)c1	11.5	> 25	2.1	
N#Cc1cccc(C(=O)C2=C(O)c3ccccc3S(=O)(=O)N2CC(=O)c2ccc(F)c(Cl)c2)c1	> 25	> 25	1	
O=C(CN1C(C(=O)c2ccc(F)c(Cl)c2)=C(O)c2ccccc2S1(=O)=O)Nc1ccc(C(F)(F)F)cc1	2.5	> 25	11.1	
O=C(CN1C(C(=O)c2ccc(F)c(Cl)c2)=C(O)c2ccc(F)cc2S1(=O)=O)Nc1ccc(C(F)(F)F)cc1	0.88	> 25	30.7	CL [3]: 0.67 mL/min/kg; inhibition at 10 µM (hERG (KCNH2)): < 1%; Activity (Vero): 42.1 µM; Activity (L929): 31.4 µM; Activity (HFL1): 44.2 µM; t1/2 [4]: 18.5 h; remaining at 0.5 h [5]: 61%; Activity (CHO-K1): 10.6 µM; F [6]: 77%; Cmax [7]: 14330 ng/mL; Activity (NIH3T3): 68 µM; remaining at 0.5 h [8]: 93%
N#Cc1ccc(C(=O)C2=C(O)c3ccccc3S(=O)(=O)N2CC(=O)Nc2cccc(OC(F)(F)F)c2)cc1	14.3	> 25	1.6	
O=C(CN1C(C(=O)c2ccc(F)cc2)=C(O)c2ccccc2S1(=O)=O)Nc1cccc(OC(F)(F)F)c1	8.9	> 25	2.7	

Compound	IC50 (SARS-CoV-2) [µM]	CC50 at 72 h [1] [µM]	Ratio CC50/IC50 [2]	further results
CC(C)C(=O)C1=C(O)c2ccccc2S(=O)(=O)N1CC(=O)Nc1ccc(C(F)(F)F)cc1	7.3	> 25	3	
N#Cc1cccc(C(=O)C2=C(O)c3ccccc3S(=O)(=O)N2CC(=O)Nc2ccc(C(F)(F)F)cc2)c1	10.7	> 25	1.5	
O=C(CN1C(C(=O)c2ccccc2)=C(O)c2ccccc2S1(=O)=O)NC1CCCCC1	> 25	> 25	1	
N#Cc1ccc(C(=O)C2=C(O)c3ccccc3S(=O)(=O)N2CC(=O)c2ccc(F)c(Cl)c2)cc1	> 25	> 25	1	
O=C(CN1C(C(=O)c2ccc(Cl)cc2)=C(O)c2ccccc2S1(=O)=O)Nc1ccc(C(F)(F)F)cc1	4	> 25	6	
CC(C)C(=O)C1=C(O)c2ccccc2S(=O)(=O)N1CC(=O)Nc1cccc(OC(F)(F)F)c1	10.8	> 25	1.9	
CCNC(=O)CN1C(C(=O)c2ccccc2)=C(O)c2ccccc2S1(=O)=O	> 25	> 25	1	
O=C(CN1C(C(=O)c2cccc(F)c2)=C(O)c2ccccc2S1(=O)=O)Nc1ccc(C(F)(F)F)cc1	7	> 25	3.2	
O=C(CN1C(C(=O)c2ccc(Cl)cc2)=C(O)c2ccccc2S1(=O)=O)Nc1cccc(OC(F)(F)F)c1	8.5	> 25	2.9	
O=C(CN1C(C(=O)c2ccc(F)c(Cl)c2)=C(O)c2ccccc2S1(=O)=O)Nc1cccc(OC(F)(F)F)c1	9.2	> 25	2.8	
O=C(O)/C=C/N1C(C(=O)c2ccc(F)c(Cl)c2)=C(O)c2ccccc2S1(=O)=O	> 25	> 25	1	
O=C(CN1C(C(=O)c2cccc(F)c2)=C(O)c2ccccc2S1(=O)=O)Nc1cccc(OC(F)(F)F)c1	10.1	> 25	2.3	
CN1CCN(c2ccc3c(c2)S(=O)(=O)N(CC(=O)Nc2ccc(C(F)(F)F)cc2)C(C(=O)c2ccc(F)c(Cl)c2)=C3O)CC1	14	> 25	1.6	
O=C(CN1C(C(=O)c2ccc(F)cc2)=C(O)c2ccccc2S1(=O)=O)Nc1ccccc1Cl	> 25	> 25	1	
O=C(CN1C(C(=O)c2cccc(Cl)c2)=C(O)c2ccccc2S1(=O)=O)Nc1cccc(OC(F)(F)F)c1	11.9	> 25	2.1	
O=C(C1=C(O)c2ccccc2S(=O)(=O)N1Cc1ccccc1)c1ccccc1	> 25	> 25	1	
CCN(CC)CCCC(C)Nc1ccnc2cc(Cl)ccc12 (centres undefined) [CHLOROQUINE]	8	> 25	3.1	
CCC(CC)COC(=O)[C@H](C)N[P@](=O)(OC[C@H]1O[C@@](C#N)(c2ccc3c(N)ncnn23)[C@H](O)[C@@H]1O)Oc1ccccc1 [REMDESIVIR]	7.01	> 25	3.6	
